In ChEMBL document CHEMBL3046158, “Design, synthesis, and fungicidal activity of macrolactones and macrolactams with a sulfonamide side chain” (J Agric Food Chem, 2008):
≈ marks a conversion by molar mass, not a printed value.

system: Rhizoctonia solani; test: Fungicidal activity against Rhizoctonia solani assessed as inhibition of mycelium growth by mycelium growth rate test; format: functional, organism-based
How it was run: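 Mycelial growth rate test on Rhizoctonia solani. Inhibition rates measured at 100, 50, 25, 12.5 and 6.25 µg/mL.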

| SMILES | EC50 [µg/mL] |
| --- | --- |
| O=C1CCCCCCCCCCC(NS(=O)(=O)c2ccccc2)CCCO1 (configuration not stated) | 2.4 (≈ 6.07 µM) |
| Cc1ccc(S(=O)(=O)NC2CCCCCCCCCCC(=O)OCCC2)cc1 (configuration not stated) | 3.7 (≈ 9.03 µM) |
| O=C1CCCCCCCCCCC(NS(=O)(=O)c2ccc(Cl)cc2)CCCO1 (configuration not stated) | 3.3 (≈ 7.67 µM) |
| O=C1CCCCCCCCCCC(NS(=O)(=O)c2cccc([N+](=O)[O-])c2)CCCO1 (configuration not stated) | 18.7 (≈ 42.4 µM) |
| O=C1CCCCCCCCCCC(NS(=O)(=O)c2cc(Cl)ccc2Cl)CCCO1 (configuration not stated) | 28.4 (≈ 61.1 µM) |
| O=C1CCCCCCCCCCC(NS(=O)(=O)c2ccc(F)cc2)CCCO1 (configuration not stated) | 4.5 (≈ 10.9 µM) |
| O=C1CCCCCCCCCCC(NS(=O)(=O)c2ccccc2Cl)CCCO1 (configuration not stated) | 25 (≈ 58.1 µM) |
| O=C1CCCCCCCCCCC(NS(=O)(=O)c2ccccc2[N+](=O)[O-])CCCO1 (configuration not stated) | 22.3 (≈ 50.6 µM) |
| COC(=O)c1ccccc1S(=O)(=O)NC1CCCCCCCCCCC(=O)OCCC1 (configuration not stated) | 20.9 (≈ 46.1 µM) |
| O=C1CCCCCCCCCCC(NS(=O)(=O)c2cccs2)CCCO1 (configuration not stated) | 5.1 (≈ 12.7 µM) |
| O=C1CCCCCCCCCCC(NS(=O)(=O)Cc2ccccc2)CCCO1 (configuration not stated) | 52.4 (≈ 128 µM) |
| CS(=O)(=O)NC1CCCCCCCCCCC(=O)OCCC1 (configuration not stated) | 12.2 (≈ 36.6 µM) |
| CC1CCC(NS(=O)(=O)c2ccccc2)CCCCCCCCCCC(=O)O1 (configuration not stated) | 51.3 (≈ 125 µM) |
| Cc1ccc(S(=O)(=O)NC2CCCCCCCCCCC(=O)OC(C)CC2)cc1 (configuration not stated) | 57 (≈ 135 µM) |
| CC1CCC(NS(=O)(=O)c2ccc(Cl)cc2)CCCCCCCCCCC(=O)O1 (configuration not stated) | 69.6 (≈ 157 µM) |
| CC1CCC(NS(=O)(=O)c2cccc([N+](=O)[O-])c2)CCCCCCCCCCC(=O)O1 (configuration not stated) | 86 (≈ 189 µM) |
| CC1CCC(NS(=O)(=O)c2cc(Cl)ccc2Cl)CCCCCCCCCCC(=O)O1 (configuration not stated) | 30 (≈ 62.7 µM) |
| CC1CCC(NS(=O)(=O)c2ccc(F)cc2)CCCCCCCCCCC(=O)O1 (configuration not stated) | 25.1 (≈ 58.7 µM) |
| CC1CCC(NS(=O)(=O)c2ccccc2Cl)CCCCCCCCCCC(=O)O1 (configuration not stated) | 37.9 (≈ 85.4 µM) |
| CC1CCC(NS(=O)(=O)c2ccccc2[N+](=O)[O-])CCCCCCCCCCC(=O)O1 (configuration not stated) | 93.3 (≈ 205 µM) |
| COC(=O)c1ccccc1S(=O)(=O)NC1CCCCCCCCCCC(=O)OC(C)CC1 (configuration not stated) | 53.4 (≈ 114 µM) |

| SMILES | EC50 [µg/mL] |
| --- | --- |
| CC1CCC(NS(=O)(=O)c2cccs2)CCCCCCCCCCC(=O)O1 (configuration not stated) | 20.3 (≈ 48.8 µM) |
| CC1CCC(NS(=O)(=O)Cc2ccccc2)CCCCCCCCCCC(=O)O1 (configuration not stated) | 28.2 (≈ 66.6 µM) |
| CC1CCC(NS(C)(=O)=O)CCCCCCCCCCC(=O)O1 (configuration not stated) | 56.4 (≈ 162 µM) |
| O=C1CCCCCCCCCCC(NS(=O)(=O)c2ccccc2)CCCN1 (configuration not stated) | 55.3 (≈ 140 µM) |
| Cc1ccc(S(=O)(=O)NC2CCCCCCCCCCC(=O)NCCC2)cc1 (configuration not stated) | 13.4 (≈ 32.8 µM) |
| O=C1CCCCCCCCCCC(NS(=O)(=O)c2ccc(Cl)cc2)CCCN1 (configuration not stated) | 19.6 (≈ 45.7 µM) |
| O=C1CCCCCCCCCCC(NS(=O)(=O)c2cccc([N+](=O)[O-])c2)CCCN1 (configuration not stated) | 27.6 (≈ 62.8 µM) |
| O=C1CCCCCCCCCCC(NS(=O)(=O)c2cc(Cl)ccc2Cl)CCCN1 (configuration not stated) | 30.4 (≈ 65.6 µM) |
| O=C1CCCCCCCCCCC(NS(=O)(=O)c2ccc(F)cc2)CCCN1 (configuration not stated) | 36.7 (≈ 89 µM) |
| O=C1CCCCCCCCCCC(NS(=O)(=O)c2ccccc2Cl)CCCN1 (configuration not stated) | 59.5 (≈ 139 µM) |
| O=C1CCCCCCCCCCC(NS(=O)(=O)c2ccccc2[N+](=O)[O-])CCCN1 (configuration not stated) | 21.5 (≈ 48.9 µM) |
| COC(=O)c1ccccc1S(=O)(=O)NC1CCCCCCCCCCC(=O)NCCC1 (configuration not stated) | 12.8 (≈ 28.3 µM) |
| O=C1CCCCCCCCCCC(NS(=O)(=O)c2cccs2)CCCN1 (configuration not stated) | 18.3 (≈ 45.7 µM) |
| O=C1CCCCCCCCCCC(NS(=O)(=O)Cc2ccccc2)CCCN1 (configuration not stated) | 8.1 (≈ 19.8 µM) |
| CS(=O)(=O)NC1CCCCCCCCCCC(=O)NCCC1 (configuration not stated) | 45.1 (≈ 136 µM) |
| O=C1CCCCCCCCCCCN1CCNS(=O)(=O)c1ccccc1 | 11.6 (≈ 30.5 µM) |
| Cc1ccc(S(=O)(=O)NCCN2CCCCCCCCCCCC2=O)cc1 | 8.8 (≈ 22.3 µM) |
| O=C1CCCCCCCCCCCN1CCNS(=O)(=O)c1ccc(Cl)cc1 | 18.7 (≈ 45.1 µM) |
| O=C1CCCCCCCCCCCN1CCNS(=O)(=O)c1cccc([N+](=O)[O-])c1 | 10.7 (≈ 25.1 µM) |
| O=C1CCCCCCCCCCCN1CCNS(=O)(=O)c1cc(Cl)ccc1Cl | 5.3 (≈ 11.8 µM) |
| COC(=O)Nc1nc2ccccc2[nH]1 [CARBENDAZIM] | 1.5 (≈ 7.85 µM) |
